# Rows were chosen to be rich in hits. Some 1.2% of all compounds tested hit in one or more screens of this group.
# Insulin prom inh = TRM-6 insulin promoter activity inhibition. TRM-6 cells (human fetal islet line), insulin promoter-eGFP reporter, imaging; reporter expression induced with tamoxifen. inhibition, % at 2 µM. hit rate 0.9% among 130,000. AID 1273;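 active = inhibition above the mean plus 3 SD, with well images judged a real hit on visual review, cut at about 60% in these data, passing the limit was not always enough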
# TNAP inh hi DEA = blocks human TNAP under high phosphate acceptor concentration. P05186. purified TNAP, CDP-star luminescence, 1 M DEA. inhibition, % at 20 µM. hit rate 0.03% among 200,000;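 active = over 50% inhibition of tissue-nonspecific alkaline phosphatase at 20 µM in the single-dose screen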;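 note: plate controls were DMSO wells for no effect and EDTA-quenched wells as full inhibition for full effect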
# Target sequence (P05186 whole entry, looked up): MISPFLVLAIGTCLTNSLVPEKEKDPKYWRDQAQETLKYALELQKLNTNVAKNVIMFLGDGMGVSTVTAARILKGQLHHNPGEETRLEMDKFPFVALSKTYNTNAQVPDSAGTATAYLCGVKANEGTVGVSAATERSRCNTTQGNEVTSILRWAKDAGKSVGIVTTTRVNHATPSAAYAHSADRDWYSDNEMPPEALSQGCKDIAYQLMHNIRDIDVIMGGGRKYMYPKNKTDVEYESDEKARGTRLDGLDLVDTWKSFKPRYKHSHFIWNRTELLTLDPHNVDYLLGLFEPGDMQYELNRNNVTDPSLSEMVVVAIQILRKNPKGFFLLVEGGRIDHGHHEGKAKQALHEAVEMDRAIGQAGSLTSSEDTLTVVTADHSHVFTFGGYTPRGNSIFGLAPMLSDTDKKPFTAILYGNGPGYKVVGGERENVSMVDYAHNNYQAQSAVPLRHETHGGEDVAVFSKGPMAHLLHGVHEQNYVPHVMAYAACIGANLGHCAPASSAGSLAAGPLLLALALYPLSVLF
# TNAP act hi DEA = increases human TNAP activity under high phosphate acceptor concentration | P05186 | purified TNAP, CDP-star luminescence, 1 M DEA, 30 min; active compounds read high; 0 = EDTA background, 1 = DMSO-only activity | activation factor at 20 µM | 200,000 tested, under 10 active;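 active = activation factor at least 2 at 20 µM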
#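 Test system – human TNAP · Doses – 20 µM single point · Incubation – 30 min, room temperature · Signal – luminescent substrate turnover signal · Read-out basis – activation factor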
# HMGR II inh = inhibitors of class II HMG-CoA reductase from Enterococcus faecalis; purified E. faecalis HMGR, NADPH absorbance 340 nm kinetic; inhibition, % at 10 µM; hit rate 0.41% among 190,000;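 active = inhibition above a set limit, the median over all tested compounds plus 3 SD, cut at about 9.5% in these data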;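 note: enzyme runs in reverse so mevalonate oxidation gives rising NADPH absorbance; 0% = complete reaction with DMSO and 100% = background rate lacking mevalonate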
# TNAP inh no acc = TNAP (human) inhibition, acceptor-free conditions | purified TNAP, CDP-star luminescence, 30 min | AID 1012 | hit rate 0.26% among 200,000 | inhibition, % at 20 µM | P05186;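 active = tissue-nonspecific alkaline phosphatase inhibition above about 50% at 20 µM in the single-dose screen, limit read from the data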;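 note: 0% = DMSO negative control and 100% = EDTA positive control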
# * = called active by the depositor; nt = not tested or not shown.
SMILES,Insulin prom inh,TNAP inh hi DEA,TNAP act hi DEA,HMGR II inh,TNAP inh no acc
COc1cc(/C=N/NC(=O)C2C3CCCCC32C)cc(Br)c1O (stereo unspecified),-17,3,1,-3,1
Nn1c(SCC(=O)Nc2ccc3c(c2)OCO3)nncc1=O,nt,-6,1.1,9.7*,-22
O=[N+]([O-])c1ccc2[nH]nc(-c3ccccc3)c2c1,-12,4,1,9.8*,-5
COc1ccccc1Cn1c(=O)c2ccccc2n2c(Sc3ncnc4sccc34)nnc12,79*,0,1,-4,-11
O=[N+]([O-])c1cccc(-c2cn3ccccc3n2)c1,60,-6,1.1,1,-6
Cc1ccc(N=Nc2c(C)[nH][nH]c2=O)c(C)c1,73*,12,0.9,3,-12
COC(=O)C1CCN(Cc2ccc(OCCCN3CCN(c4ccc([N+](=O)[O-])cc4)CC3)cc2)CC1,nt,2,1,1,2
CN(CCc1ccccn1)C(=O)Nc1ccc(F)cc1,-13,-6,1.1,4,-14
CCC1S/C(=N/C(=O)NC2CCCCC2)NC1=O (stereo unspecified),69,-3,1,10*,-10
Cc1cccc(-c2cc3nc(C)cc(NCCCN(C)C)n3n2)c1,-43,-4,1,-1,53*
O=C(COc1ccc2ccccc2c1)N1CCN(C(=O)c2ccco2)CC1,nt,0,1,10*,7
CS(=O)(=O)c1nsc2nc(=O)c(/C=C3\C=Nc4ccccc43)c(N)n12,7,10,0.9,1,3
Nc1nn2cc(-c3ccccc3)nc2c2ccccc12,nt,-5,1,11*,-16
COc1cc(C2NC(=S)NC(c3ccccc3)=C2C(C)=O)cc(Cl)c1OCC(=O)O (stereo unspecified),-30,0,1,-3,-6
O=C(CN1CCN(c2ccc([N+](=O)[O-])cc2)CC1)Nc1nccs1,77*,11,0.9,-5,-7
Cn1cc(CNCc2cnc3ccccn23)c(-c2ccc(Oc3ccccc3)cc2)n1,-48,39,0.6,8,74*
COc1ccccc1-c1nnc2sc(COc3ccc(Cl)cc3)nn12,nt,-2,1,4,-12
COc1cc(C(c2c(C)[nH][nH]c2=O)c2c(C)[nH][nH]c2=O)ccc1OS(=O)(=O)c1ccc(C)cc1,nt,51*,0.5,-5,12
Cc1cc2oc(=O)cc(CN3CCN(S(=O)(=O)c4cccs4)CC3)c2cc1C,-36,0,1,-8,-5
Cc1ccc(NC(=O)COC(=O)CN2C(=O)NC(C)(C)C2=O)cc1S(=O)(=O)N1CCOCC1,79*,-7,1.1,9.7*,-1
O=C(/C=C/c1ccccc1)Nc1ccc(Br)cn1,nt,-1,1,-5,-5
CC1(C)CC(NC(=O)CC2CCCCC2)CC(C)(C)N1,82*,-6,1.1,-1,-9
O=C(O)c1cn(-c2ccccc2)c(=O)c2ccccc12,70*,-5,1,-2,-22
O=c1c2[nH]c3ccc(Br)cc3c2ncn1CCCn1ccnc1,79*,-5,1,1,-7
COc1ccc(CNC(=O)CN2CCN(S(=O)(=O)c3cccs3)CC2)cc1OC,-21,-6,1.1,-1,-5
SMILES,Insulin prom inh,TNAP inh hi DEA,TNAP act hi DEA,HMGR II inh,TNAP inh no acc
CCC(Sc1nc2c(cnn2-c2ccc(Cl)cc2)c(=O)[nH]1)C(=O)OC (stereo unspecified),80*,0,1,-5,4
COc1cc(/C=N/n2c(SC)nnc(C(C)(C)C)c2=O)ccc1O,77*,2,1,-4,-9
Cc1ccc(-n2ncc3c2ncn2c(C)nnc32)cc1C,-15,0,1,-5,84*
O=C(CN(CCc1ccccc1)S(=O)(=O)c1ccc(Cl)cc1)N/N=C/c1ccccc1C(=O)O,nt,-4,1,-5,-8
COc1ccc(C(=O)Nc2ccc(N3CCOCC3)cc2)cc1S(=O)(=O)NC1CCCC1,7,-8,1.1,-4,-11
CCOC(=O)c1c2n(c3ccc(O)cc13)CCCCC2,86*,-1,1,0,-8
Cc1ccc(C2C(=O)N(C3CCC(C)CC3)CC(=O)N2C2CCCC2)cc1 (stereo unspecified),68*,2,1,-1,4
Cc1cccc(NC(=S)NCc2ccc3c(c2)OCO3)c1C,44,-10,1.1,-3,-7
COC(=O)C1=C(C)NC(C)=C(C(=O)OC)C1c1ccc2ccccc2n1,nt,-10,1.1,2,-14
O=C(/C(=N/N=C/c1ccc(O)c(O)c1)c1ccccc1)c1ccccc1,-96,26,0.7,5,51*
CCCCc1nc(SCC(=O)Nc2nnc(CCCC)s2)n[nH]1,nt,-3,1,0,-56
c1nc(NC2CCCCCC2)c2[nH]cnc2n1,70*,-3,1,-5,-92
Cc1cccc(NNC(N)=S)c1C,nt,1,1,10*,2
CC(C(=O)N1CCN(C)CC1)N1C(=O)c2ccccc2C1=O (stereo unspecified),3,-4,1,-4,-7
CCn1c(-c2ccc(Cl)cc2)n[nH]c1=S,14,-5,1,-1,30
CC(=O)Nc1ccc2nc(SCC(=O)N3CCOCC3)sc2c1,nt,-5,1,-3,-13
CCOc1ccc(-c2n[nH]c(C(=O)NN)c2C)cc1,19,-7,1.1,-5,82*
O=C(/N=C1\NC(=O)C(F)(C(F)(F)F)S1)NC1CCCCC1 (stereo unspecified),nt,-3,1,-5,-16
Cc1[nH][nH]c(=O)c1C=NCc1cccc(C(F)(F)F)c1,nt,-3,1,-5,-83
C#CCOCCOCCOCCNc1nc(N2CCN(C(=O)[C@H](C)n3cc(CCCN=C(N)N)nn3)CC2)nc(N2CCN(C(=O)[C@H](CCCCN)n3cc(CCCC)nn3)CC2)n1,57,-6,1.1,10*,-16
CC1CCCN(C(=O)CSc2nc3ncccc3[nH]2)C1 (stereo unspecified),nt,-5,1,-5,53*
COc1ccc(CN2CCC(CO)(CCOc3ccccc3)CC2)cc1C,nt,-2,1,-1,-4
O=c1cc(-c2ccccc2Cl)oc2c([N+](=O)[O-])c(O)cc(O)c12,40,3,1,-9,-1
COc1ccccc1N1CCN(CCCC(=O)c2ccc(F)cc2)CC1,nt,-8,1.1,0,-14
NS(=O)(=O)c1ccc(NC(=O)COC(=O)C2CC(=O)N(Cc3ccccc3)C2)cc1 (stereo unspecified),nt,-5,1,11*,-17
CCN1CCN(C(=S)Nc2cccc([N+](=O)[O-])c2)CC1,nt,-3,1,-2,10
C=C(C)C1CC=C(C)/C(=N/NC(=O)c2ccc(NC(=O)CCC)cc2)C1 (stereo unspecified),83*,-6,1.1,1,-11
CC12CCC(C(=O)N(CSC(=S)N/N=C\c3ccccc3O)C1=O)C2(C)C (stereo unspecified),70,0,1,9.9*,-2
O=C(CCc1nnc(-c2ccc3c(c2)OCO3)o1)NC(c1cccnc1)C(F)(F)F (stereo unspecified),-25,-3,1,1,-5
Cc1cccc(NC(=O)CSc2nc3nc4c(cc3c(=O)n2-c2ccccc2)CCCC4)c1,6,-3,1,-7,-14
